Measured values from PMC12466149 (eBioMedicine, 2025).
“Also recorded” adds a separate entry of the source.

Legend:
[1] = system: MC65 Tet-Off cells (Aβ expressed); assay: Protection against Aβ toxicity in MC65 Tet-Off cells; assay type: cell-based, human; conditions: any concentration of rotenone; data not shown
Procedure, shortened: (§1)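 MC65 human neuroblastoma cells in high-glucose DMEM with 10% FBS, 1 mM pyruvate and nonessential amino acids, 5% CO2, 37 °C. Tet-Off (Aβ expressed) cells got test compound at 2 nM–5 μM, optionally after 30 min pretreatment with 32 nM rotenone. Tet-On cells got vehicle or 32 nM rotenone. Viability at 3 days by MTT: 0.25 mg/ml, 4 h at 37 °C, solubilised in HCl/isopropanol, read at 570 nm. Tet-On vehicle set as 100%.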

MC65 Tet-On cells [2] = assay: Cytotoxicity in MC65 Tet-On cells; assay type: cell-based, human; conditions: 32 nM rotenone
Procedure, shortened: as §1

[3] = system: mitochondrial complex I (mtCI); assay: mtCI activity in isolated brain mitochondria; assay type: biochemical, mouse; conditions: 1 μM rotenone
Procedure, shortened: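 Mouse brain mitochondria isolated by differential centrifugation (5900×g 4 min, then 12,000×g 10 min, 4 °C) in mannitol/sucrose/HEPES-Tris/EGTA medium, pH 7.4, with BSA and 0.02% digitonin. Complex I activity measured spectrophotometrically at 25 °C as oxidation of 0.15 mM NADH at 340 nm. Buffer: sucrose/Tris-HCl pH 7.5/KCl with 10 μM cytochrome c, 40 μg/ml alamethicin and 1 mM MgCl2.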

MC65 Tet-On cells [4] = assay: Real-time respirometry; assay type: cell-based, human
SH-SY5Y APPSWE cells = assay: Mitochondrial stress test; assay type: cell-based, human; conditions: rotenone 256 nM
Procedure, shortened: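 For SH-SY5Y cells stably expressing APPSWE, cells were held 1 h at 37 °C without CO2 in XF DMEM pH 7.4 (1 mM pyruvate, 2 mM glutamine, 10 mM glucose). OCR was recorded basally, then after oligomycin A and FCCP (each titrated over 0.5–3 μM) and 0.5 μM rotenone plus 0.5 μM antimycin A. Hoechst (5 μM final) was used for cell-count normalisation. SRC = maximal minus basal OCR.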

Which results are given for C=C(C)[C@H]1Cc2c(ccc3c2O[C@@H]2COc4cc(OC)c(OC)cc4[C@@H]2C3=O)O1 [rotenone]?
Protection against Aβ toxicity [1]: did not protect; Cytotoxicity (MC65 Tet-On cells [2]): show no toxicity; also recorded: did not induce cell death; mtCI inhibition (in words) [3]: complete inhibition; also recorded: completely inhibits; Reduction of OCR (MC65 Tet-On cells [4]; 32 nM rotenone, within 30 min): 50%; Effect on respiration (MC65 Tet-On cells [4]; kinetic injection): immediately blocked respiration; Spare respiratory capacity (SRC) (SH-SY5Y APPSWE cells): did not improve SRC
